Assay results as given in ChEMBL document CHEMBL4665743, “Labdane-Type Diterpenes from the Aerial Parts of Rydingia persica: Their Absolute Configurations and Protective Effects on LPS-Induced Inflammation in Keratinocytes” (2020).

Tests used:
Assay type in all cases: functional
[1] = system: HaCaT; assay: Anti-inflammatory activity in human HaCaT cells assessed as inhibition of LPS-induced IL-6 production at 12.5 uM after 24 hrs by ELISA relative to LPS alone
Procedure, shortened: (§1)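 HaCaT keratinocytes (DMEM, 4 g/L glucose, 10% FBS, 1% pen-strep) seeded 5 × 10^3 cells/well and allowed to adhere 24 h. Compounds added for 1 h alone, then with E. coli LPS (5 μg/mL) for 24 h. IL-6 or TNF-α measured in supernatants by ELISA (pg/mL) and expressed as % inhibition vs LPS alone. Indomethacin 10 μM served as reference. Mean ± SEM, n = 3.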

[2] = system: HaCaT; assay: Anti-inflammatory activity in human HaCaT cells assessed as inhibition of LPS-induced IL-6 production at 25 uM after 24 hrs by ELISA relative to LPS alone; procedure, shortened: as §1
[3] = system: HaCaT; assay: Anti-inflammatory activity in human HaCaT cells assessed as inhibition of LPS-induced IL-6 production at 50 uM after 24 hrs by ELISA relative to LPS alone; procedure, shortened: as §1
[4] = system: HaCaT; assay: Anti-inflammatory activity in human HaCaT cells assessed as inhibition of LPS-induced TNF-alpha production at 50 uM after 24 hrs by ELISA relative to LPS alone; procedure, shortened: as §1
[5] = system: HaCaT; assay: Anti-inflammatory activity in human HaCaT cells assessed as inhibition of LPS-induced TNF-alpha production at 25 uM after 24 hrs by ELISA relative to LPS alone; procedure, shortened: as §1
[6] = system: HaCaT; assay: Anti-inflammatory activity in human HaCaT cells assessed as inhibition of LPS-induced TNF-alpha production at 12.5 uM after 24 hrs by ELISA relative to LPS alone; procedure, shortened: as §1
[7] = system: HaCaT; assay: Anti-inflammatory activity in human HaCaT cells assessed as inhibition of LPS-induced nitrotyrosine production at 50 uM after 24 hrs by FACS analysis relative to LPS alone
Procedure, shortened: (§2)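 Cells were HaCaT seeded at 5 × 10^3 cells/well and pretreated with compound 1 h, then exposed to LPS (5 μg/mL) for 24 h. They were collected, PBS-washed, fixed 20 min and permeabilized 30 min, then stained 1 h with anti-nitrotyrosine antibody plus fluorescent secondary. Fluorescence was read by flow cytometry and expressed as % inhibition vs LPS alone. Mean ± SEM, n = 3.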

[8] = system: HaCaT; assay: Anti-inflammatory activity in human HaCaT cells assessed as inhibition of LPS-induced nitrotyrosine production at 25 uM after 24 hrs by FACS analysis relative to LPS alone; procedure, shortened: as §2
[9] = system: HaCaT; assay: Anti-inflammatory activity in human HaCaT cells assessed as inhibition of LPS-induced nitrotyrosine production at 12.5 uM after 24 hrs by FACS analysis relative to LPS alone; procedure, shortened: as §2
[10] = system: HaCaT; assay: Anti-inflammatory activity in human HaCaT cells assessed as inhibition of LPS-induced claudin-1 expression at 50 uM after 24 hrs by FACS analysis (rvb = 31.19 +/- 0.77)
[11] = system: HaCaT; assay: Anti-inflammatory activity in human HaCaT cells assessed as inhibition of LPS-induced claudin-1 expression at 25 uM after 24 hrs by FACS analysis (rvb = 31.19 +/- 0.77)
[12] = system: HaCaT; assay: Anti-inflammatory activity in human HaCaT cells assessed as inhibition of LPS-induced claudin-1 expression at 12.5 uM after 24 hrs by FACS analysis (rvb = 31.19 +/- 0.77)
[13] = system: HaCaT; assay: Anti-inflammatory activity in human HaCaT cells assessed as inhibition of LPS-induced occluding expression at 50 uM after 24 hrs by FACS analysis (rvb = 30.17 +/- 5.98)
[14] = system: HaCaT; assay: Anti-inflammatory activity in human HaCaT cells assessed as inhibition of LPS-induced occluding expression at 25 uM after 24 hrs by FACS analysis (rvb = 30.17 +/- 5.98)
[15] = system: HaCaT; assay: Anti-inflammatory activity in human HaCaT cells assessed as inhibition of LPS-induced occluding expression at 12.5 uM after 24 hrs by FACS analysis (rvb = 30.17 +/- 5.98)
[16] = system: HaCaT; assay: Anti-inflammatory activity in human HaCaT cells assessed as inhibition of LPS-induced IL-6 production at 10 uM after 24 hrs by ELISA relative to LPS alone; procedure, shortened: as §1
[17] = system: HaCaT; assay: Anti-inflammatory activity in human HaCaT cells assessed as inhibition of LPS-induced TNF-alpha production at 10 uM after 24 hrs by ELISA relative to LPS alone; procedure, shortened: as §1

Row | Compound | inhibition at 12.5 µM [1] [%] | inhibition at 25 µM [2] [%] | inhibition at 50 µM [3] [%] | inhibition at 50 µM [4] [%] | inhibition at 25 µM [5] [%] | inhibition at 12.5 µM [6] [%] | inhibition at 50 µM [7] [%] | inhibition at 25 µM [8] [%] | inhibition at 12.5 µM [9] [%] | Flu intensity [10] | Flu intensity [11] | Flu intensity [12] | Flu intensity [13] | Flu intensity [14] | Flu intensity [15] | inhibition at 10 µM [16] [%] | inhibition at 10 µM [17] [%]
1 | CC1=C(CCC2=CC(O)OC2=O)[C@@]2(C)CC[C@@H](O)C(C)(C)[C@@H]2CC1=O (some centres not stated) | 56 | 70.5 | 76 | 73.5 | 70.5 | 68 | 58.7 | 37 | 30 | 22.83 | 13.14 | 5.01 | 25.71 | 13.83 | 10.27 | – | –
2 | C[C@@H]1C(=O)C[C@H]2C(C)(C)[C@H](O)CC[C@]2(C)[C@@]1(O)CCc1ccoc1 | 48 | 64.5 | 69.5 | 65 | 62.5 | 37 | 46.3 | 30.5 | 6.33 | 36.5 | 30.04 | 19.29 | 32.27 | 24.34 | 17.8 | – | –
3 | COC1C=C(CCC2=C(C)C(=O)C[C@H]3C(C)(C)[C@H](O)CC[C@]23C)C(=O)O1 (some centres not stated) | 65.5 | 74 | 74.5 | 72 | 68 | 52 | 59.3 | 29.5 | 0.5 | 27.21 | 20.46 | 16.74 | 34.73 | 22.64 | 18.46 | – | –
4 | CC(=O)OC[C@@]1(C)[C@H](O)CC[C@]2(C)C(CCC3=CC(O)OC3=O)=C(C)C(=O)C[C@@H]12 (some centres not stated) | 44.5 | 49.5 | 73.5 | 56.5 | 47.5 | 35 | 61.7 | 43 | 3.67 | 34.13 | 20.73 | 14.41 | 32.25 | 21.77 | 12.54 | – | –
5 | CO[C@H]1C[C@]2(CC[C@@]3(O2)[C@H](C)C(=O)[C@@H](O)[C@H]2C(C)(C)[C@H](O)CC[C@@]23C)CO1 | 38.5 | 68.5 | 78 | 65 | 55 | 44 | 38 | 15 | 0 | 31.45 | 22.27 | 14.39 | 35.8 | 23.48 | 18.89 | – | –
6 | CO[C@@H]1C[C@@]2(CC[C@@]3(O2)[C@H](C)C(=O)C[C@H]2C(C)(C)[C@H](O)CC[C@@]23C)C(=O)O1 | 75 | 75.5 | 76.5 | 56.5 | 50.5 | 41.5 | 57.5 | 40 | 14.3 | 32.36 | 24.86 | 8.09 | 25.11 | 18.73 | 9.09 | – | –
7 | CC(=O)O[C@@H]1CC[C@@]2(C)[C@@H](C(=O)[C@H](O)[C@@H](C)[C@]2(O)CCc2ccoc2)C1(C)C | 73.5 | 77 | 80.5 | 68 | 62 | 15.6 | 56.3 | 42.7 | 9 | 26.08 | 16.35 | 14.96 | 22.88 | 16.06 | 10.89 | – | –
8 | CC1=C(CCc2ccoc2)[C@@]2(C)CC[C@@H](O)C(C)(C)[C@@H]2[C@H](O)C1=O | 65.5 | 69 | 81 | 68 | 68 | 39.5 | 56 | 40 | 5 | 34.97 | 23.72 | 12.24 | 31.92 | 21.1 | 18.52 | – | –
9 | CC(=O)OC[C@@]1(C)[C@H](O)CC[C@]2(C)C(CCc3ccoc3)=C(C)C(=O)C[C@@H]12 | 66.5 | 67 | 73.5 | 44 | 25 | 0 | 58.3 | 44 | 0 | 17.12 | 14.18 | 6.86 | 31.34 | 19.18 | 13.27 | – | –
10 | CO[C@@H]1C[C@]2(CC[C@@]3(O2)[C@H](C)C(=O)C[C@H]2C(C)(C)[C@H](O)CC[C@@]23C)CO1 | 63 | 71.5 | 76.5 | 68 | 62.5 | 44 | 39.3 | 21 | 0 | 33.58 | 22.52 | 13.55 | 24.77 | 18.59 | 8.82 | – | –
11 | COc1ccc2c(c1)c(CC(=O)O)c(C)n2C(=O)c1ccc(Cl)cc1 [INDOMETHACIN] | – | – | – | – | – | – | – | – | – | – | – | – | – | – | – | 88.5 | 77
